Source: paper PMC12796350 (Scientific Reports, 2025)
Read-outs that look alike come from different tables or passages of the source.

Tests used:
[1] = system: HeLa (human cervical cancer) cells; experiment: MTT cytotoxicity assay, HeLa; type: cell-based; settings: for IC50: read-out: IC50 HeLa, 72 h; for SI HeLa (Selectivity Index): SI = IC50 for normal cell line (HaCaT)/IC50 cancer cell line
In short: (§1)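 Cells were seeded in 96-well plates at 1 × 10^4 per well in DMEM with 2% FBS and exposed 72 h to a range of test-compound concentrations. MTT (0.5 mg/mL) was added for 4 h, and formazan was dissolved in 0.04 M HCl/isopropanol. A570 was read relative to untreated control. […] SI = IC50 in HaCaT keratinocytes / IC50 in the cancer line. Mean SD.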

[2] = system: SW620 (human colorectal cancer) cells; experiment: MTT cytotoxicity assay, SW620; type: cell-based; settings: for SI SW620 (Selectivity Index): SI = IC50 for normal cell line (HaCaT)/IC50 cancer cell line
In short: as §1

[3] = system: HaCaT (immortalized human keratinocytes); experiment: MTT cytotoxicity assay, HaCaT normal cells; type: cell-based; settings: read-out: IC50 HaCaT (normal cells), 72 h
[4] = system: HTB-140 (human melanoma) cells; experiment: MTT cytotoxicity assay, HTB-140; type: cell-based; settings: for IC50: read-out: IC50 HTB-140, 72 h; for SI HTB-140 (Selectivity Index): SI = IC50 for normal cell line (HaCaT)/IC50 cancer cell line
In short: as §1

[5] = system: A549 (human lung adenocarcinoma) cells; experiment: MTT cytotoxicity assay, A549; type: cell-based; settings: for IC50: read-out: IC50 A549; for SI A549 (Selectivity Index): SI = IC50 for normal cell line (HaCaT)/IC50 cancer cell line
In short: as §1

[6] = system: A549 cells; experiment: Apoptosis, Annexin V-FITC/7-AAD flow cytometry, A549; type: cell-based, human; settings: for cells in late apoptosis or necrosis: A549, IC50 concentration, 72 h
In short: (§2)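 Human HTB-140, A549, HeLa, SW620 or HaCaT cells were grown in DMEM with 2% FBS at 1 × 10^4 cells per well and preincubated 72 h with test compound. Camptothecin, 4 µM for 4 h, served as the positive control. Cells were dual-stained with Annexin V-FITC and 7-AAD, and 10,000 cells were analysed by flow cytometry. Annexin+/7-AAD− cells counted as early apoptotic; Annexin+/7-AAD+ as late apoptotic or necrotic.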

[7] = system: HTB-140 cells; experiment: Apoptosis, Annexin V-FITC/7-AAD flow cytometry, HTB-140; type: cell-based, human
In short: as §2

[8] = system: HeLa cells; experiment: Apoptosis, Annexin V-FITC/7-AAD flow cytometry, HeLa; type: cell-based, human; settings: 4 µM, 4 h
In short: as §2

[9] = system: HaCaT cells; experiment: Apoptosis, Annexin V-FITC/7-AAD flow cytometry, HaCaT; type: cell-based, human; settings: 4 µM, 4 h
In short: as §2

[10] = system: SW620 cells; experiment: Apoptosis, Annexin V-FITC/7-AAD flow cytometry, SW620; type: cell-based, human; settings: SW620, 4 µM, 4 h
In short: as §2

[11] = system: interleukin-6 (IL-6) release, HeLa cells; experiment: IL-6 level by ELISA, HeLa; type: cell-based, human; settings: IC50 dose, 72 h
In short: (§3)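 Cells were seeded at 1 × 10^4 per well in DMEM with 2% FBS and exposed to test compound for 72 h. IL-6 in the culture supernatant was measured with a commercial ELISA kit and compared with untreated control. Data are mean ± SD from three independent experiments, each run in triplicate, compared by Student's t-test.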

[12] = system: interleukin-6 (IL-6) release, HTB-140 cells; experiment: IL-6 level by ELISA, HTB-140; type: cell-based, human; settings: HTB-140, IC50 dose, 72 h
In short: as §3

[13] = system: interleukin-6 (IL-6) release, SW620 cells; experiment: IL-6 level by ELISA, SW620; type: cell-based, human; settings: SW620, IC50 dose, 72 h
In short: as §3

[14] = system: interleukin-6 (IL-6) release, A549 cells; experiment: IL-6 level by ELISA, A549; type: cell-based, human; settings: A549, IC50 dose, 72 h
In short: as §3

[15] = system: HaCaT cells; experiment: LDH release assay, HaCaT; type: cell-based, human; settings: 25 µM, 72 h
[16] = system: HTB-140 cells; experiment: LDH release assay, HTB-140; type: cell-based, human; settings: 25 µM, 72 h
[17] = read-out: IC50 SW620, MTT, 72 h, mean SD
[18] = Homo sapiens, SW-620, 72 h, read-out: IC50 SW620, MTT, 72 h, mean SD
[19] = HTB-140, IC50 concentration, 72 h

Row | SMILES | IC50 ([1]; Homo sapiens, HeLa) | SI HeLa (Selectivity Index) [1] | IC50 [2, 18] | SI SW620 (Selectivity Index) [2] | IC50 ([3]; Homo sapiens, HaCaT) | IC50 ([4]; Homo sapiens) | SI HTB-140 (Selectivity Index) [4] | IC50 ([5]; Homo sapiens, A549, 72 h) | SI A549 (Selectivity Index) [5] | further results
1 | N.N.[Cl][Pt][Cl] [Ref 1, cisplatin, reference compound] | – | – | – | – | – | – | – | – | – | IC50 ([1]; MTT, mean SD): 1.8 ± 0.74 µM; IC50 [2, 17]: 1.9 ± 0.9 µM; IC50 ([3]; MTT, mean SD): 2.8 ± 1.1 µM; IC50 ([4]; MTT, mean SD): 1.4 ± 0.69 µM; IC50 ([5]; MTT, 72 h, mean SD): 2.7 ± 1.1 µM
2 | CCc1cc(=O)c2c(OCC(O)CN3CCC(C)CC3)c3ccoc3c(OC)c2o1 (stereo not shown) [Compound 5, 7-ethyl-9-methoxy-4-[2-hydroxy-3-(4-methylpiperidin-1-yl)propoxy]-5H-furo[3,2-g][1]benzopyran-5-one] | 32.6 ± 3.7 µM | 1.34 | 26.3 ± 3.3 µM | 1.67 | 43.8 ± 8.3 µM | 29.4 ± 4.9 µM | 1.49 | 43.8 ± 8.3 µM | 1.00 | –
3 | CC[C@@]1(O)C(=O)OCc2c1cc1n(c2=O)Cc2cc3ccccc3nc2-1 [camptothecin] | – | – | – | – | – | – | – | – | – | apoptosis induction (positive control) ([6]; A549, 4 µM, 4 h): induced apoptosis; apoptosis induction (positive control) ([7]; HTB-140, 4 µM, 4 h): induced apoptosis; apoptosis induction (positive control) [8]: induced apoptosis; apoptosis induction (positive control) [9]: induced apoptosis; apoptosis induction (positive control) [10]: induced apoptosis
4 | CCc1cc(=O)c2c(OCC(O)CN3CCOCC3)c3ccoc3c(OC)c2o1 (stereo not shown) [Compound 9, 7-ethyl-9-methoxy-4-[2-hydroxy-3-(morpholin-4-yl)propoxy]-5H-furo[3,2-g][1] benzopyran-5-one] | 29.5 ± 4.6 µM | 1.82 | 21.9 ± 4.3 µM | 2.45 | 53.6 ± 7.3 µM | 23.4 ± 2.6 µM | 2.29 | 37.6 ± 7.3 µM | 1.43 | –
5 | COc1cccc2c1C(=O)c1c(O)c3c(c(O)c1C2=O)C[C@@](O)(C(=O)CO)C[C@@H]3O[C@H]1C[C@H](N)[C@H](O)[C@H](C)O1 [Ref 2, doxorubicin, reference compound] | 0.6 ± 0.14 µM | – | 0.7 ± 0.16 µM | – | – | 0.5 ± 0.21 µM | – | 0.9 ± 0.19 µM | – | –
6 | CCc1cc(=O)c2c(OCC(O)CNC(C)(C)C)c3ccoc3c(OC)c2o1 (stereo not shown) [Compound 8, 7-ethyl-9-methoxy-4-[3-(tert-butylamino)-2-hydroxypropoxy]-5H-furo[3,2-g][1] benzopyran-5-one] | 33.4 ± 4.6 µM | 1.38 | 26.3 ± 4.3 µM | 1.75 | 46.1 ± 7.3 µM | 31.3 ± 2.6 µM | 1.47 | 38.4 ± 7.3 µM | 1.20 | –
7 | CCc1cc(=O)c2c(OCC(O)CN(CC)CC)c3ccoc3c(OC)c2o1 (stereo not shown) [Compound 3, 7-ethyl-9-methoxy-4-[3-(diethylamino)-2-hydroxypropoxy]-5H-furo[3,2-g][1] benzopyran-5-one] | 34.2 ± 4.9 µM | 1.27 | 12.7 ± 5.1 µM | 3.41 | 43.3 ± 9.1 µM | 30.1 ± 4.7 µM | 1.44 | 33.6 ± 4.1 µM | 1.29 | inhibition of IL-6 release vs control [11]: 48%
8 | CCc1cc(=O)c2c(O)c3ccoc3c(O)c2o1 [Compound 1, 7-ethyl-4,9-dihydroxy-5 H-furo[3,2-g][1]benzopyran-5-one] | 41.5 ± 4.6 µM | 1.20 | 21.1 ± 4.4 µM | 2.36 | 49.8 ± 7.9 µM | 30.4 ± 8.7 µM | 1.64 | 39.8 ± 7.9 µM | 1.25 | –
9 | CCc1cc(=O)c2c(OCC(O)CN3CCCCC3)c3ccoc3c(OC)c2o1 (stereo not shown) [Compound 7, 7-ethyl-9-methoxy-4-[2-hydroxy-3-(piperidin-1-yl)propoxy]-5H-furo[3,2-g][1] benzopyran-5-one] | 32.3 ± 3.8 µM | 1.61 | 28.6 ± 5.5 µM | 1.81 | 51.9 ± 6.3 µM | 32.5 ± 4.1 µM | 1.60 | 35.2 ± 6.3 µM | 1.47 | –
10 | CCc1cc(=O)c2c(OCC(O)CNC(C)C)c3ccoc3c(OC)c2o1 (stereo not shown) [Compound 4, 7-ethyl-9-methoxy-4-{2-hydroxy-3-[(propan-2-yl)amino]propoxy}-5H-furo[3,2-g][1]benzopyran-5-one] | 27.4 ± 6.5 µM | 1.54 | 11.4 to 11.5 µM | 3.68 | 42.3 ± 7.9 µM | 18.2 ± 3.6 µM | 2.32 | 32.3 ± 7.9 µM | 1.31 | IC50 [2, 17]: 11.5 ± 6.6 µM; cells in late apoptosis or necrosis [6]: 55.6%; reduction of IL-6 release vs control [12]: strongest effect; reduction of IL-6 secretion vs control [13]: around 50%
11 | CCc1cc(=O)c2c(O)c3ccoc3c(OC)c2o1 [Compound 2, 7-ethyl-4-hydroxy-9-methoxy-5H-furo[3,2-g][1]benzopyran-5-one] | 29.2 ± 3.9 µM | 1.59 | 17.4 ± 3.5 µM | 2.67 | 46.5 ± 8.5 µM | 29.4 ± 3.4 µM | 1.58 | 36.5 ± 6.5 µM | 1.27 | cells in late apoptosis or necrosis [6]: 63.2%; IL-6 release effect vs control [14]: 38%; cells in early apoptosis [7, 19]: 19.5%; cells in late apoptosis or necrosis [7, 19]: 20.8%; LDH release [15]: 13.5%; LDH release [16]: 30.4%
